Reference: ChEMBL document CHEMBL1145326, “Antimycobacterial agents. Novel diarylpyrrole derivatives of BM212 endowed with high activity toward Mycobacterium tuberculosis and low cytotoxicity” (2006)
In brackets after ≈: the same amount, converted by molar mass.

Experiments:
Mycobacterium marinum = experiment: Antibacterial activity against Mycobacterium marinum; type: functional
Outline: (§1)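 MIC by serial 2-fold tube dilution. Compound DMSO stocks were filter-sterilised (0.2 µm) and diluted in water. Tubes were inoculated with 10⁵–10⁶ CFU/mL of each mycobacterium and incubated at 37 °C for 3–21 days. Each run included a drug-free control tube. Values are in µg/mL.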

[1] = system: Mycobacterium tuberculosis; experiment: Antibacterial activity against Mycobacterium tuberculosis 103471; type: functional; outline: as §1
Vero [2] = experiment: Protection index, cytotoxicity against Vero cell line/antibacterial activity against Mycobacterium tuberculosis 103471; type: functional
Outline: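 Protection index is the ratio of Vero-cell MNTD₅₀ (cell counts after 5-day exposure) to the MIC against M. tuberculosis CIP 103471. The MIC came from 2-fold tube dilution, inoculum 10⁵–10⁶ CFU/mL, 37 °C.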

[3] = system: Mycolicibacterium smegmatis; experiment: Antibacterial activity against Mycobacterium smegmatis; type: functional; outline: as §1
Mycobacterium avium = experiment: Antibacterial activity against Mycobacterium avium; type: functional; outline: as §1
Vero [4] = experiment: Cytotoxicity against Vero cell line; type: functional, Chlorocebus sabaeus
Outline: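 Vero cells were cultured for 24 h, then the medium was replaced with medium holding decreasing compound concentrations. After 5 days the cells were trypsinised and counted in a Neubauer chamber, in triplicate. MNTD₅₀ (µg/mL) is the concentration that decreased cell multiplication by less than 50% of control.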

[5] = system: Mycobacterium tuberculosis; experiment: Antibacterial activity against intramacrophagic Mycobacterium tuberculosis; type: functional

SMILES	MIC (Mycobacterium marinum)	MIC [1]	PI (Vero [2])	MIC [3]	MIC (Mycobacterium avium)	Maximal non-toxic dose 50 (Vero [4])	MCC [5]
Cc1c(CN2CCN(C)CC2)cc(-c2ccc(Cl)cc2)n1-c1ccc(Cl)cc1	100 mg/L (≈ 241 µM)	0.7 mg/L (≈ 1.69 µM)	5.6	25 mg/L (≈ 60.3 µM)	0.4 mg/L (≈ 0.965 µM)	4 µg/mL	
Cc1c(CN2CCSCC2)cc(-c2ccc(F)cc2)n1-c1ccccc1Cl	> 16 mg/L	2 mg/L (≈ 4.99 µM)	4	> 16 mg/L	> 16 mg/L	8 µg/mL	
Cc1cccc(-c2cc(CN3CCN(C)CC3)c(C)n2-c2ccc(F)cc2)c1	> 16 mg/L	16 mg/L (≈ 42.4 µM)	0.5	> 16 mg/L	16 mg/L (≈ 42.4 µM)	8 µg/mL	
Cc1ccccc1-c1cc(CN2CCN(C)CC2)c(C)n1-c1ccc(F)cc1	> 16 mg/L	> 16 mg/L		> 16 mg/L	> 16 mg/L	2 µg/mL	
Cc1c(CN2CCSCC2)cc(-c2ccc(F)cc2)n1-c1ccc(Cl)cc1Cl	8 mg/L (≈ 18.4 µM)	1 mg/L (≈ 2.3 µM)	4	16 mg/L (≈ 36.7 µM)	2 mg/L (≈ 4.59 µM)	4 µg/mL	
Cc1ccccc1-n1c(-c2ccc(F)cc2)cc(CN2CCN(C)CC2)c1C	> 16 mg/L	> 16 mg/L		> 16 mg/L	> 16 mg/L	2 µg/mL	
Cc1ccc(-c2cc(CN3CCSCC3)c(C)n2-c2ccc(F)cc2)cc1	8 mg/L (≈ 21 µM)	0.4 mg/L (≈ 1.05 µM)	160	16 mg/L (≈ 42 µM)	8 mg/L (≈ 21 µM)	64 µg/mL	3 µg/mL
Cc1c(CN2CCSCC2)cc(-c2ccccc2Cl)n1-c1ccc(F)cc1	> 16 mg/L	4 mg/L (≈ 9.98 µM)	1	> 16 mg/L	16 mg/L (≈ 39.9 µM)	4 µg/mL	
Cc1c(CN2CCSCC2)cc(-c2ccc(F)cc2)n1-c1ccccc1F	> 16 mg/L	0.5 mg/L (≈ 1.3 µM)	16	8 mg/L (≈ 20.8 µM)	8 mg/L (≈ 20.8 µM)	8 µg/mL	3 µg/mL
Cc1c(CN2CCN(C)CC2)cc(-c2ccc(F)cc2)n1-c1ccccc1F	> 16 mg/L	8 mg/L (≈ 21 µM)	1	0.3 mg/L (≈ 0.786 µM)	16 mg/L (≈ 41.9 µM)	8 µg/mL	
Cc1ccc(-c2cc(CN3CCN(C)CC3)c(C)n2-c2ccc(F)cc2)cc1	> 16 mg/L	4 mg/L (≈ 10.6 µM)	2	8 mg/L (≈ 21.2 µM)	4 mg/L (≈ 10.6 µM)	8 µg/mL	
Cc1c(CN2CCSCC2)cc(-c2ccc(Cl)cc2Cl)n1-c1ccc(F)cc1	> 16 mg/L	2 mg/L (≈ 4.59 µM)	32	> 16 mg/L	4 mg/L (≈ 9.19 µM)	64 µg/mL	
Cc1c(CN2CCN(C)CC2)cc(-c2ccccc2Cl)n1-c1ccc(F)cc1	> 16 mg/L	8 mg/L (≈ 20.1 µM)	0.25	> 16 mg/L	16 mg/L (≈ 40.2 µM)	2 µg/mL	
CN[C@@H]1[C@H](O[C@H]2[C@H](O[C@H]3[C@H](O)[C@@H](O)[C@H](N=C(N)N)[C@@H](O)[C@@H]3N=C(N)N)O[C@@H](C)[C@]2(O)C=O)O[C@@H](CO)[C@H](O)[C@H]1O (stereo in doubt) [STREPTOMYCIN]	32 mg/L (≈ 55 µM)	0.5 mg/L (≈ 0.86 µM)	>128	8 mg/L (≈ 13.8 µM)	8 mg/L (≈ 13.8 µM)	>64 µg/mL	
NNC(=O)c1ccncc1 [ISONIAZID]	16 mg/L (≈ 117 µM)	0.25 mg/L (≈ 1.82 µM)	128	64 mg/L (≈ 467 µM)	32 mg/L (≈ 233 µM)	32 µg/mL	
CO[C@H]1/C=C/O[C@@]2(C)Oc3c(C)c(O)c4c(O)c(c(/C=N/N5CCN(C)CC5)c(O)c4c3C2=O)NC(=O)/C(C)=C\C=C\[C@H](C)[C@H](O)[C@@H](C)[C@@H](O)[C@@H](C)[C@H](OC(C)=O)[C@@H]1C [RIFAMPIN]	0.6 mg/L (≈ 0.729 µM)	0.3 mg/L (≈ 0.365 µM)	213	32 mg/L (≈ 38.9 µM)	0.3 mg/L (≈ 0.365 µM)	64 µg/mL	3 µg/mL
